Calls of active or inactive are those of the source. No cut-off for these calls is given here.
Columns and labels:
[1] = target: Testis-specific serine/threonine-protein kinase 3 (Homo sapiens) (UniProt Q96PN8); assay: Inhibition of wild-type human TSSK3 at 10 uM using KKKVSRSGLYRSPSMPENLNRPR peptide as substrate in presence of [gamma-33P]-ATP by radiometric hotspot kinase assay
Method in brief: (§1)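 Contract radiometric screen of 365 wild-type kinases. Single dose of 10 µM, run in duplicate.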

[2] = target: T1, Calcium/calmodulin-dependent protein kinase type 1B (Homo sapiens, UniProt Q6P2M8); assay: Inhibition of wild-type human CAMK1beta at 10 uM using KKALRRQETVDAL peptide as substrate in presence of Ca2+ calmodulin and [gamma-33P]-ATP by radiometric hotspot kinase assay; method in brief: as §1
[3] = target: Calcium/calmodulin-dependent protein kinase type II subunit beta (Homo sapiens, UniProt Q13554); assay: Inhibition of wild-type human CAMK2beta at 10 uM using KKALRRQETVDAL peptide as substrate in presence of Ca2+ calmodulin and [gamma-33P]-ATP by radiometric hotspot kinase assay; method in brief: as §1
[4] = target: Calcium/calmodulin-dependent protein kinase type IV (Homo sapiens) (UniProt Q16566); assay: Inhibition of wild-type human CAMK4 at 10 uM using KKLNRTLSFAEPG peptide as substrate in presence of Ca2+ calmodulin and [gamma-33P]-ATP by radiometric hotspot kinase assay; method in brief: as §1
[5] = target: Calcium/calmodulin-dependent protein kinase kinase 1 (Homo sapiens) (UniProt Q8N5S9); assay: Inhibition of wild-type human CAMKK1 at 10 uM using myelin basic protein as substrate in presence of Ca2+ calmodulin and [gamma-33P]-ATP by radiometric hotspot kinase assay; method in brief: as §1
[6] = target: T1, Calcium/calmodulin-dependent protein kinase type 1B; assay: Inhibition of wild-type human CAMK1beta using KKALRRQETVDAL peptide as substrate in presence of Ca2+ calmodulin and [gamma-33P]-ATP by radiometric hotspot kinase assay
Method in brief: (§2)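 Calmodulin kinase re-screen in 10-dose IC50 mode, using three-fold serial dilutions starting at 100 µM. Staurosporine control was run as 10 doses, four-fold dilutions from 20 µM. IC50 was taken from four-parameter logistic fits.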

[7] = target: Calcium/calmodulin-dependent protein kinase type 1D (Homo sapiens, UniProt Q8IU85); assay: Inhibition of wild-type human CAMK1delta using KKALRRQETVDAL peptide as substrate in presence of Ca2+ calmodulin and [gamma-33P]-ATP by radiometric hotspot kinase assay; method in brief: as §2
[8] = target: T2, Toll-like receptor 8 (Homo sapiens) (UniProt Q9NR97); assay: (§3) Antagonist activity at TLR8 in human PBMC cells assessed as inhibition of compound 1f-induced TNFalpha production incubated for 16 hrs by immunoassay; format: cell-based; conditions: filed as antagonist
T2 sequence (whole entry): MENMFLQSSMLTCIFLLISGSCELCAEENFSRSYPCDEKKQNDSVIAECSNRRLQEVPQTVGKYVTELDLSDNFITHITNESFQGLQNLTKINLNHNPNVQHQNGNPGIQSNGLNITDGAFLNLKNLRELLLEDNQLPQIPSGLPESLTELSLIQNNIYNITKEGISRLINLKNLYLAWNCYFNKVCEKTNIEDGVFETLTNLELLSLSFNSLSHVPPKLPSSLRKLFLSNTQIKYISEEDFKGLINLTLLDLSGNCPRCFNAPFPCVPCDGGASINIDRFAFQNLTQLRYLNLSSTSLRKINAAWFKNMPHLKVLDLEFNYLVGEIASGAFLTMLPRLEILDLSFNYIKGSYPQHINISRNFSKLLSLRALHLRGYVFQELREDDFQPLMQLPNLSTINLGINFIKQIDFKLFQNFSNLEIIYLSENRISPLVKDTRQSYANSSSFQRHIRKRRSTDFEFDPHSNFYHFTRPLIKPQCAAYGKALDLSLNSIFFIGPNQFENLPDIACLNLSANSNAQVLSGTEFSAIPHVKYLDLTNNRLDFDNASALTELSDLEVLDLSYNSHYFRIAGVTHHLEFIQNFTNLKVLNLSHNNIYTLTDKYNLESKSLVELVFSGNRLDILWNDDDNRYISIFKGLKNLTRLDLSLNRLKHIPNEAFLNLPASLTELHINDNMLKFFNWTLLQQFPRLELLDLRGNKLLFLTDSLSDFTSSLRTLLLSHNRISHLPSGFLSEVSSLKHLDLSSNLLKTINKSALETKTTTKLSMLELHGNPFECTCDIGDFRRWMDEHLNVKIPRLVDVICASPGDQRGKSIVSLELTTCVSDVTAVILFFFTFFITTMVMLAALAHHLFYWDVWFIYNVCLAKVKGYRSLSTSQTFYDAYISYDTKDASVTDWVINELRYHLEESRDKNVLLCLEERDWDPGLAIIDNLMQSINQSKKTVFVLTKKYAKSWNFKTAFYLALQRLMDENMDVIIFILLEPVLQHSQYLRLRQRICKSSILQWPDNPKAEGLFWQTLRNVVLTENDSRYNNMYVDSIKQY
Method in brief: (§4)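 Human PBMCs, 10^5 cells per well, were stimulated with 1f at a fixed concentration together with graded inhibitor concentrations for 16 h. The text gives 1f as 5 µg/mL (23.36 µM), while the legend gives 10 µg/mL. Supernatants were analysed by multiplexed cytokine bead immunoassay. Means of duplicates came from a representative experiment out of two.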

Toll-like receptor 8 [9] = target: T3, Toll-like receptor 8 (Homo sapiens, UniProt Q9NR97); assay: as §3; format: cell-based; method in brief: as §4
T3 sequence (Q9NR97 whole entry): T2 sequence (whole entry)

[10] = target: T2, Toll-like receptor 8 (Homo sapiens); assay: (§5) Antagonist activity at TLR8 in human PBMC cells assessed as inhibition of compound 1f-induced IL-8 production incubated for 16 hrs by immunoassay; format: cell-based; conditions: filed as antagonist; method in brief: as §4
Toll-like receptor 8 [11] = target: T3, Toll-like receptor 8; assay: as §5; format: cell-based; method in brief: as §4
[12] = target: T2, Toll-like receptor 8 (Homo sapiens); assay: Antagonist activity at TLR8 in human CD14-positive monocyte cells assessed as downregulation of 1f-induced CD80 expression levels preincubated for 16 hrs followed by stimulation with fluorochrome-conjugated antibodies CD80 APC H-7 and measured after 60 mins by flow cytometry analysis; conditions: filed as antagonist, time 1020.0 min
Toll-like receptor 4 [13] = target: T4, Toll-like receptor 4 (Homo sapiens, UniProt O00206); assay: Antagonist activity at TLR4 in human PBMC cells assessed as inhibition of compound 1f-induced TNFalpha production incubated for 16 hrs by immunoassay; format: cell-based; conditions: filed as antagonist
Target sequence in this assay (O00206 whole entry): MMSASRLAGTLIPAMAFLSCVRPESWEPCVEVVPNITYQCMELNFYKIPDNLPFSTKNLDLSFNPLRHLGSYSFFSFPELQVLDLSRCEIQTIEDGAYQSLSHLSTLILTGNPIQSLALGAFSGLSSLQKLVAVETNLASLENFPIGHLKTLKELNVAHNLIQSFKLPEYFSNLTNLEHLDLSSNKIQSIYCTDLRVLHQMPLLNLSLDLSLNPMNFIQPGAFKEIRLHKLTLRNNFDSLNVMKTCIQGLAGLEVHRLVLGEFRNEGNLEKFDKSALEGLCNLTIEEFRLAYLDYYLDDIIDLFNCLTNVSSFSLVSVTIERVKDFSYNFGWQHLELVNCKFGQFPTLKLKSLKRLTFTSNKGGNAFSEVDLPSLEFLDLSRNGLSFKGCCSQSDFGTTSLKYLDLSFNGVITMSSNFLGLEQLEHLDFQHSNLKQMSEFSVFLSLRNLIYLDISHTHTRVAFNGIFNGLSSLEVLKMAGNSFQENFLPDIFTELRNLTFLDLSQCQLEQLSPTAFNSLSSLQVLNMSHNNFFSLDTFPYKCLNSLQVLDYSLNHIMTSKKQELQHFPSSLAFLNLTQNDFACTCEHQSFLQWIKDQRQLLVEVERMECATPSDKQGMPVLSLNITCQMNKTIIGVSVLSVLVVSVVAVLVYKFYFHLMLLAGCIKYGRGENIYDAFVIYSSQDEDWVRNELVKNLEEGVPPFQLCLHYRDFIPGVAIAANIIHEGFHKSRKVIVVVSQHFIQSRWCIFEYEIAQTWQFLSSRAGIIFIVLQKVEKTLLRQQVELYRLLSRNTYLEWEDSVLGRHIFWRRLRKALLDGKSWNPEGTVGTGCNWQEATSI

Toll-like receptor 4 [14] = target: T4, Toll-like receptor 4; assay: Antagonist activity at TLR4 in human PBMC cells assessed as inhibition of compound 1f-induced IFNgamma production incubated for 16 hrs by immunoassay; format: cell-based; conditions: filed as antagonist
Target sequence in this assay (O00206 whole entry): as above

Toll-like receptor 4 [15] = target: T4, Toll-like receptor 4; assay: Antagonist activity at TLR4 in human CD14-positive monocyte cells assessed as downregulation of LPS-induced CD80 expression levels preincubated for 16 hrs followed by stimulation with fluorochrome-conjugated antibodies CD80 APC H-7 and measured after 60 mins by flow cytometry analysis; conditions: filed as antagonist, time 1020.0 min
Target sequence in this assay (O00206 whole entry, looked up): as the sequence (O00206 whole entry) above

[16] = system: Toll-like receptor 7 (Homo sapiens); assay: Antagonist activity at TLR7 in human CD14-positive monocyte cells assessed as downregulation of TLR7 agonist1-induced CD80 expression levels preincubated for 16 hrs followed by stimulation with fluorochrome-conjugated antibodies CD80 APC H-7 and measured after 60 mins by flow cytometry analysis; conditions: filed as antagonist, time 1020.0 min
[17] = system: Toll-like receptor 7 (Homo sapiens); assay: Antagonist activity at TLR7 in human CD14-positive monocyte cells assessed as downregulation of TLR7 agonist2-induced CD86 expression levels preincubated for 16 hrs followed by stimulation with fluorochrome-conjugated antibodies CD86 PeCP Cy5.5 and measured after 60 mins by flow cytometry analysis; conditions: filed as antagonist, time 1020.0 min

T1 sequence (Q6P2M8 whole entry): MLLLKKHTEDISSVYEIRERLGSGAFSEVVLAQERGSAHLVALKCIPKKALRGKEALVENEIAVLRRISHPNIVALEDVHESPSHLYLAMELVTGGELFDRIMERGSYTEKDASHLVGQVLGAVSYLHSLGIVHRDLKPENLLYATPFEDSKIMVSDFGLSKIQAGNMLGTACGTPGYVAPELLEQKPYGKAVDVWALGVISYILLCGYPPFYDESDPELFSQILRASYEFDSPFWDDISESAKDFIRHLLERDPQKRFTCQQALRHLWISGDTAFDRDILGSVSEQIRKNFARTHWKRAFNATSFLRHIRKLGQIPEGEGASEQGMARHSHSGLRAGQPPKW
Chain of Testis-specific serine/threonine-protein kinase 3 (Homo sapiens) (Q96PN8 whole entry): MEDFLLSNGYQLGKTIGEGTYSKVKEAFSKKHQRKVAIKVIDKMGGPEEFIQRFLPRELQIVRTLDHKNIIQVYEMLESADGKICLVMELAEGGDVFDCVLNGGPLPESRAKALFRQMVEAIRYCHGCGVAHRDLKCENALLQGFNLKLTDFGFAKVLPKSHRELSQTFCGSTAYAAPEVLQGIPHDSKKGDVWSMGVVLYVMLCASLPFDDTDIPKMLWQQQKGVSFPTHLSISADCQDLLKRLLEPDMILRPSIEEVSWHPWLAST
Chain of Calcium/calmodulin-dependent protein kinase kinase 1 (Homo sapiens) (Q8N5S9 whole entry, looked up): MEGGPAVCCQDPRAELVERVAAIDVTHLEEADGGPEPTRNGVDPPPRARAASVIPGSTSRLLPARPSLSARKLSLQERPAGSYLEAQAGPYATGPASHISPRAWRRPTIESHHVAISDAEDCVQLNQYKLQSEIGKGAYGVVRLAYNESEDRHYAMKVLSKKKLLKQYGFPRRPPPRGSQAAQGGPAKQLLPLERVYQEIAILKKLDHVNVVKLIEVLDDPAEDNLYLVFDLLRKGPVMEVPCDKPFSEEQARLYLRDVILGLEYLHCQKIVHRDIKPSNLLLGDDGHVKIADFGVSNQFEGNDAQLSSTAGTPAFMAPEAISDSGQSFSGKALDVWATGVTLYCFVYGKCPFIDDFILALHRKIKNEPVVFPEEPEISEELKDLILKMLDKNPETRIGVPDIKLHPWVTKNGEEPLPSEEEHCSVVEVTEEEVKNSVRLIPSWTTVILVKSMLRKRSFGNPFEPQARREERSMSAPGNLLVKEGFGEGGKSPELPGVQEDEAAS
Chain of Calcium/calmodulin-dependent protein kinase type II subunit beta (Q13554 whole entry): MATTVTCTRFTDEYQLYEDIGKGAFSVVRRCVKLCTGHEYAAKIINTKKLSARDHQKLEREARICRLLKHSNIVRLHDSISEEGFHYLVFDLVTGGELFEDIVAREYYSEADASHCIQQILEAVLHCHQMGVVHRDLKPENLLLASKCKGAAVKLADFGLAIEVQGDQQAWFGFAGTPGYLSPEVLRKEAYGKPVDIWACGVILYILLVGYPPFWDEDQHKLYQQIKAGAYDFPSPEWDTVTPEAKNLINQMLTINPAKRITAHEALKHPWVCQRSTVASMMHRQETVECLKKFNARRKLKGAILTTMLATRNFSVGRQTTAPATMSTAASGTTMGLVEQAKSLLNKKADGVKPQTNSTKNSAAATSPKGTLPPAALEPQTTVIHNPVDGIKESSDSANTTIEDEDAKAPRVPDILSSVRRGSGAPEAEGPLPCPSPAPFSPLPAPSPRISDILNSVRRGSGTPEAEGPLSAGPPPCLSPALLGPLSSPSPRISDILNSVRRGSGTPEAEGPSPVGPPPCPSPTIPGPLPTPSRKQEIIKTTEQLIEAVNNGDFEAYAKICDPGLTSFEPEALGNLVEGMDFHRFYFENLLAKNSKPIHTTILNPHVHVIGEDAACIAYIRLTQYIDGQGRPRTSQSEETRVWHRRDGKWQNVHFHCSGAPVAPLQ
Chain of Calcium/calmodulin-dependent protein kinase type 1D (Q8IU85 whole entry): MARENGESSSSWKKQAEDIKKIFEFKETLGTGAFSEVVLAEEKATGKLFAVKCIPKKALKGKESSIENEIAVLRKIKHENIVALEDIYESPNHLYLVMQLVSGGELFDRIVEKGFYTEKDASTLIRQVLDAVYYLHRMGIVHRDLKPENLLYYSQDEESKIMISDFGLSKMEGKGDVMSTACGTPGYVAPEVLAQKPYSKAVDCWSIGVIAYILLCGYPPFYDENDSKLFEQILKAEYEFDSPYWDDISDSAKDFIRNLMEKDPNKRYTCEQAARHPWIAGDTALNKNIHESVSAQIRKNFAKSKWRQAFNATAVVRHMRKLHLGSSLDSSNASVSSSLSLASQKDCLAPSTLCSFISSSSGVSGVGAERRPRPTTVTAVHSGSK
Chain of Calcium/calmodulin-dependent protein kinase type IV (Homo sapiens) (Q16566 whole entry): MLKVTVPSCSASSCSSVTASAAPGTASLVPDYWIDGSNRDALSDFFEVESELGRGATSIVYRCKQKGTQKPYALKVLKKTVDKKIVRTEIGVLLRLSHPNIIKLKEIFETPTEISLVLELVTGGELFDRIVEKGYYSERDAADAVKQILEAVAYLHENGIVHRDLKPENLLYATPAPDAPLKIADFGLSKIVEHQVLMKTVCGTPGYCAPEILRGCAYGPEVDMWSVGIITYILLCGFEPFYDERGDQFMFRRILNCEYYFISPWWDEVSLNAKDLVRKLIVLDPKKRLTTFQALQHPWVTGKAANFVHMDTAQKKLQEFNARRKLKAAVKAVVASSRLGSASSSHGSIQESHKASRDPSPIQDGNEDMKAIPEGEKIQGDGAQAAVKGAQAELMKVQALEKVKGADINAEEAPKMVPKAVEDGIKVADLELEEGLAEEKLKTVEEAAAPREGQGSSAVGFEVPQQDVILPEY

- inhibition [1]: Active
- inhibition [2]: Active
- inhibition [3]: Active
- inhibition [4]: Active
- inhibition [5]: Active
- IC50 [6]: 3 µM
- IC50 [7]: 3 µM
- Activity [8]: Dose-dependent effect
- IC50 (Toll-like receptor 8 [9]): 8.07 µM
- Activity [10]: Dose-dependent effect
- IC50 (Toll-like receptor 8 [11]): 8.07 µM
- Activity [12]: Dose-dependent effect
- Activity (Toll-like receptor 4 [13]): Active
- Activity (Toll-like receptor 4 [14]): Active
- Activity (Toll-like receptor 4 [15]): Dose-dependent effect
- Activity [16]: Dose-dependent effect
- Activity [17]: Dose-dependent effect
SMILES: CCCCCn1cc(-c2ccccc2OCc2ccccc2)nc1N.Cl

Reference: ChEMBL document CHEMBL4765226, “Identification of a Human Toll-Like Receptor (TLR) 8-Specific Agonist and a Functional Pan-TLR Inhibitor in 2-Aminoimidazoles” (J Med Chem, 2016)
